# Source: PubChem
# Most compounds without a hit are left out; they make up all but 4% or so of the library.
# NR3A LBD binder = modulators (binders) of human NR3A ligand-binding domain; NR3A LBD differential scanning fluorimetry, Tm shift; 0% = protein alone, 100% = glycine-bound protein; 2.5% of 340,000 active; Tm shift relative to glycine control, % at 25 µM;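 active means melting temperature shift of at least 10% of the positive control shift, at one fixed dose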
# H9c2 protect = myocardial damage modulation in H9c2 cells | H9c2 cardiomyocytes, H2O2 injury protection, ATPLite, 2 h | protection from H2O2 cell death, % at 20 µM | 0.63% of 360,000 active | AID 588492;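 active means compounds giving at least 50% protection of heart cells from peroxide-induced death in the single-dose screen, raw or plate-pattern-corrected value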;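 further: 0% = DMSO wells with peroxide and 100% = DMSO wells without peroxide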
# Arrestin-AP2 inh = blocks beta-arrestin peptide binding to AP2 adaptin | FITC-arrestin peptide / GST-AP2 beads, flow cytometry; AP2 beta2 appendage carries R879A mutation | inhibition, % at 10 µM | 0.31% of 340,000 active;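 active means inhibition above a set limit, near 3 SD of compounds lacking own fluorescence, cut at about 54% in these data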;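 further: plate controls were DMSO wells for no effect and 5 µM unlabelled arrestin peptide for full effect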
#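 Material – GST-tagged AP2 beta2-adaptin appendage (R879A) on 4 µm glutathione beads · Probe or stimulus – fluorescein-tagged arrestin peptide at 50 nM final · Timing – 12 min plus 1 h, RT · Detection – bead flow cytometry, FITC channel · Read-out basis – inhibition as reduced fluorescein signal on beads, percent · Medium – PBS plus Tween 20 (0.05%) and BSA (0.1%)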
# iPSC survival up = enhancers of human iPSC single-cell survival | hiPSC single-cell survival, ATPlite luminescence; 100% = ROCK inhibitor wells, 0% = DMSO | survival enhancement, % at 20 µM | 0.044% of 360,000 active | AID 602274; in the data active means survival enhancement above about 18%;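 further: cells exposed to compounds for 16 hours before the ATP read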
# SENP1 inh = SENP1 (human) catalytic domain inhibition | Q9P0U3 | recombinant SENP1 catalytic domain, CyPet-SUMO1-YPet FRET cleavage | inhibition, % at 10 µM | 0.21% of 360,000 active;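 active means inhibition at least 30% at 10 µM, raw YFP signal under a set limit, fluorescence ratio 0.5 to 1.5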;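 further: 0% = enzyme with DMSO and 100% = no enzyme wells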
# Target sequence (Q9P0U3 419-644 limits assumed): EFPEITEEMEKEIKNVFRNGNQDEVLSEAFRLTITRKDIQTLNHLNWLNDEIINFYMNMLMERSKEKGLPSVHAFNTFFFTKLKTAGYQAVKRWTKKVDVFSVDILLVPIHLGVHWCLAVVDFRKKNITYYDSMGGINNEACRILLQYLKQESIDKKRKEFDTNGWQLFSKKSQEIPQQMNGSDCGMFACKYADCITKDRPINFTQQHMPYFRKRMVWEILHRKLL
#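 System: Recombinant human SENP1 catalytic domain, His6-tagged | Incubation: Enzyme reaction for 50 min at room temperature, dark | Medium: Tris pH 8 with BME, BSA, NP40 and catalase | Also added: 25 nM SUMO1 FRET substrate | Compound: 10 µM single point, 0.5% DMSO | Measured by: FRET fluorescence in CFP and YFP emission channels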
# FAS-TE inh = inhibitors of human fatty acid synthase thioesterase domain. recombinant FAS-TE, OMFH fluorogenic substrate, fluorescence endpoint. inhibition, % at 15 µM. 0.67% of 360,000 active. AID 602261;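 active means compounds whose normalised, plate-corrected inhibition of enzyme fluorescence in the single-dose primary screen is 50% or more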;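 further: 0% = DMSO with enzyme and 100% = substrate without enzyme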
# * = called active by the depositor; . = not tested or not shown; ! = not active in a repeat.
SMILES,NR3A LBD binder,H9c2 protect,Arrestin-AP2 inh,iPSC survival up,SENP1 inh,FAS-TE inh
COc1ccc(N2C(=O)/C(=C/c3cccs3)C(=O)NC2=S)cc1,3.0,-1.1,23.1,-0.7,-0.8,-3.5
COc1cccc(N2CCN(Cc3ccc(Cl)cc3)CC2)c1,-1.6,1.3,4.7,6.9,1.5,9.9
COc1cccc(-n2c(/C=C/c3ccccn3)nc3ccccc3c2=O)c1,1.6,16.8,18.8,-0.6,0.8,-0.1
COc1cc(/C=C2/C(=O)NC(=O)N(c3ccccc3)C2=O)ccc1O,-13.9,-4.8,7.4,2.4,-31.5,-4.0
COc1cc2c(c(OC)c1OC)-c1ccc(SC)c(=O)cc1C(N)CC2 (stereo unspecified),0.3,-1.8,9.4,-0.8,-0.6,-5.4
CCn1nc(-c2cccs2)nc2c(=O)n(C)c(=O)nc1-2,0.1,-23.0,8.4,-4.1,44.4*,1.2
COc1cccc(N2CCN(Cc3cccc(Cl)c3)CC2)c1,12.7*,-5.3,-4.4,0.7,1.6,15.0
Cc1ccc(/C=C2\C(=O)NC(=S)N(c3ccc(F)cc3)C2=O)o1,-2.9,9.9,6.6,0.1,-11.6,-9.6
C=C(CO)CC1CC(O)[C@]2(C)OC3CC4OC5C[C@]6(C)O[C@]7(C)CCC8OC9C[C@]%10(C)OC%11C(C)=CC(=O)OC%11CC%10OC9C[C@@H](C)C8OC7CC6O[C@]5(C)C/C=C\C4OC3CC2O1 (stereo partly specified),-1.3,-11.0,4.2,-0.9,1.1,0.6
CCCCn1c(NS(=O)(=O)c2ccc(C)cc2)c(C(=O)OCC)c2nc3ccccc3nc21,12.9*,-5.2,5.3,-2.0,-24.9,6.9
CCCCn1c(O)c(C=NCc2ccc3c(c2)OCO3)c(=O)[nH]c1=O,11.0*,2.5,32.8,1.3,0.0,-0.9
O=C(Cc1cc(=O)oc2cc(O)ccc12)NN=Cc1ccc(N(CCCl)CCCl)cc1,18.3*,13.7,9.9,-0.1,-70.3,-7.9
COc1ccc(C2SCC(=O)Nc3c2c(C)nn3-c2ccccc2)cc1 (stereo unspecified),10.8*,-9.3,4.5,5.6,0.2,-34.7
CN(C)C(=O)Oc1ccc(-c2cn3cc(Cl)ccc3n2)cc1,12.9*,-10.3,8.0,-3.9,2.1,-3.4
CC1=CC2OC3CC4OC(=O)C=CC=CC(=O)OCCC(C)C(O)C(=O)OCC2(CC1O)C4(C)C31CO1 (stereo unspecified),1.7,53.7*,10.2,-0.8,2.4,-4.0
Clc1cccc(N2Cc3ccccc3-n3nncc3C2)c1,.,3.3,.,-0.3,-1.7,9.1
O=c1[nH]c2ccccc2n1CCCN1CCC(n2c(=O)[nH]c3cc(Cl)ccc32)CC1,-0.5,62.8*,6.3,-1.4,0.1,3.4
CCCCOc1nc2ccccc2c(=O)n1-c1ccccc1,13.1*,-2.2,-2.9,-1.8,1.8,15.6
CCN1/C(=C\C=C\C2=[N+](CC)c3ccccc3C2(C)C)C(C)(C)c2ccccc21,-402.7,-30.5,17.1,-4.3,64.1*,-192.9
Oc1ccc2c3c1O[C@H]1[C@@H](O)CC[C@@]4(O)[C@@H](C2)N(CC2CCC2)CC[C@]314,0.6,-4.2,-1.1,-0.5,32.8*!,-4.9
COc1cccc(-n2c(/C=C/c3ccc(O)c(O)c3)nc3ccccc3c2=O)c1,2.0,71.8*,-10.6,-1.2,-24.6,-1.5
O=[N+]([O-])c1ccc2c(c1)Cc1cc(O)ccc1-2,13.7*,-5.8,-1.5,-0.9,10.5,19.5
CCCCn1c(NC(=O)c2ccco2)c(C(=O)OCC)c2nc3ccccc3nc21,-4.2,-2.1,12.6,1.1,-21.3,6.1
COC(=O)c1c(C)n(Cc2ccccc2)c2ccc(O)cc12,14.3*,0.9,8.3,-1.3,-84.8,-1.3
CC(C)(C)n1nnnc1C(c1cccs1)N1CCC2(CC1)C(=O)NCN2c1ccccc1 (stereo unspecified),.,9.2,.,-0.7,-0.3,2.8
SMILES,NR3A LBD binder,H9c2 protect,Arrestin-AP2 inh,iPSC survival up,SENP1 inh,FAS-TE inh
CCOC(=O)C(O)(c1ccc(NC(=O)Oc2ccccc2)cc1)C(F)(F)F (stereo unspecified),16.4*,-1.9,6.7,1.0,0.5,9.1
C[C@@H]1CN([C@H](C)CO)C(=O)CCCn2nncc2CO[C@@H]1CN(C)C(=O)Oc1ccc2ccccc2c1,.,14.6,.,0.9,2.2,-6.7
COc1ccc(-n2c(/C=C/c3ccc4c(c3)OCO4)nc3ccccc3c2=O)cc1,-4.3,2.4,6.8,0.5,-20.1,20.8
COc1ccc(N2C(=O)/C(=C/c3ccc(N(C)C)o3)C(=O)NC2=S)cc1,0.0,9.7,40.6,-0.2,69.5*,1.3
Nc1c(C(=O)NCCCc2ccccc2)c2nc3ccccc3nc2n1Cc1cccs1,21.9*,-11.4,-4.8,0.1,-18.9,22.4
COc1cc2c(c(OC)c1OC)-c1ccc(OC)c(=O)cc1C(N)CC2 (stereo unspecified),-0.1,6.7,0.4,-2.3,1.5,-8.6
C=C1C(C)C2C(Cc3ccccc3)NC(=O)C23OC(=O)/C=C/C(O)CCCC(C)C/C=C/C3C1O (stereo unspecified),1.7,56.6*,-16.0,30.4*,0.8,-5.0
CC(=O)OC1C(=O)OCC23CCC4(C)OC4C2OC2CC(OC(=O)C=CC=CC(=O)OCCC1C)C3(C)C21CO1 (stereo unspecified),1.7,55.8*,11.7,-4.3,0.8,-5.7
CCOC(=O)C(C)Oc1cc(C)cc2oc(=O)c3c(c12)CCCC3 (stereo unspecified),15.3*,-0.8,35.8,0.0,-0.2,23.2
C[C@]12C[C@H](O)[C@@H](O)C[C@@H]1CC[C@@H]1[C@@H]2CC[C@]2(C)C(=O)CC[C@@H]12,.,17.1,.,-2.5,2.0,-4.9
CCCCn1nnnc1C(CCSC)N1CCC(n2c(=O)[nH]c3ccccc32)CC1 (stereo unspecified),.,41.4,.,-3.4,1.2,0.7
NC(Cc1ccc(F)cc1)c1csc(Nc2ccccn2)n1 (stereo unspecified),.,0.4,.,-1.1,0.3,-4.0
C[C@H]1CN([C@@H](C)CO)C(=O)CCCn2nncc2CO[C@@H]1CN(C)C(=O)Oc1ccccc1,.,-6.4,.,2.1,-0.8,-4.3
Cc1cc(C)cc(N2C(=O)/C(=C\c3ccc(N4CCN(C)CC4)o3)C(=O)NC2=S)c1,-1.5,6.4,4.5,-0.8,75.7*,-8.4
COc1cc2c(c(OC)c1OC)-c1ccc(SC)c(=O)cc1C(NC(C)=O)CC2 (stereo unspecified),-4.1,3.1,-16.0,-1.2,-0.5,-8.3
